Measurements gathered from unrelated publications.
Each line is one published result; the experiments were not run side by side.
Oprk1: Kappa-type opioid receptor (Oprk1, Mus musculus, UniProt P33534)
SLC6A2: Sodium-dependent noradrenaline transporter (SLC6A2, Homo sapiens, UniProt P23975)
MPO: Myeloperoxidase (MPO, Homo sapiens, UniProt P05164)

| SMILES | target | assay | test system | conditions | inhibition [%] |
| --- | --- | --- | --- | --- | --- |
| C#Cc1cc(-c2cc(Nc3nc(N[C@@H](C)c4ccc(F)cn4)ncc3Cl)n[nH]2)ccc1C=O | Interferon-induced, double-stranded RNA-activated protein kinase (EIF2AK2, Homo sapiens, UniProt P19525) | enzyme activity, inhibitor | – | 0.2 µM | 7.44 |
| CC(C)[C@H](CN1CCc2ccccc2C1)NC(=O)c1cccc(-c2ccccc2)c1 | Oprk1 | ligand displacement, radioligand | – | 10 µM | 72.2 |
| Cc1cc(F)cc2c(CCC(=O)N[C@@H]3C(=O)NC[C@H]3O)c(-c3ccc(F)cc3)[nH]c12 | SLC6A2 | cell-free assay | – | 10 µM | 21 |
| N#CC[C@@]12C[C@@H]1[C@@H](n1cnc3c(NC4CC4)nc(C#Cc4ccc(Cl)s4)nc31)[C@H](O)[C@@H]2O | SLC6A2 | ligand displacement, radioligand | – | 10 µM | 28 |
| CC(C)[C@H](CN1CCc2ccccc2C1)NC(=O)c1c(Cl)cncc1Cl | Oprk1 | ligand displacement, radioligand | – | 10 µM | 69.4 |
| NC/C(=C\F)COc1cccc(Cn2c(=S)[nH]c(=O)c3[nH]cnc32)c1 | MPO | enzyme activity, inhibitor, fluorescence | – | 3.333 µM | 99.2 |
| CCOC(=O)C12CC1C(n1ccc3c(NCCCc4ccccc4)nc(C#Cc4ccc(Cl)s4)nc31)C(O)C2O (stereo not drawn) | SLC6A2 | ligand displacement, radioligand | – | 10 µM | 50 |
| CC(C)[C@@H](CN1CCc2ccccc2C1)NC(=O)C=Cc1ccccc1 | Oprk1 | ligand displacement, radioligand | – | 10 µM | 22.7 |
| Cc1cc(O)c(-c2ccc([C@@H](C)CN(C)C)cc2)c2c1[nH]c(=O)c1sccc12 | RPS6KC1 (Homo sapiens, UniProt Q96S38) | cell-free assay, inhibitor | – | 0.1 µM, lysate | 5.19 |
| CCOC(=O)[C@@]12C[C@@H]1[C@@H](n1cnc3c(NCCCCCc4ccccc4)nc(C#Cc4ccc(Cl)s4)nc31)[C@H](O)[C@@H]2O | SLC6A2 | transporter uptake, inhibitor, radiometric | HEK293 | 10 µM | 0 |
| CC(C)[C@@H](CN1CCc2ccccc2C1)NC(=O)c1ccc(F)cc1 | Oprk1 | ligand displacement, radioligand | – | 10 µM | 75.7 |
| CCOC(=O)[C@@]12C[C@@H]1[C@@H](n1cnc3c(Nc4ccccc4)nc(C#Cc4ccc(Cl)s4)nc31)[C@H](O)[C@@H]2O | SLC6A2 | ligand displacement, radioligand | – | 10 µM | 78 |
| CC(C)OCCn1c(=S)[nH]c(=O)c2[nH]ccc21 | MPO | enzyme activity, inhibitor, fluorescence | – | 0.1852 µM | 82.5 |
| CC(C)[C@@H](CN1CCc2ccccc2C1)NC(=O)c1cccc(-c2cccc(C#N)c2)c1 | Oprk1 | ligand displacement, radioligand | – | 10 µM | 80.6 |
| OC[C@@]12C[C@@H]1[C@@H](n1cnc3c(NCCCCCCc4ccccc4)nc(I)nc31)[C@H](O)[C@@H]2O | SLC6A2 | ligand displacement, radioligand | – | 10 µM | 52 |
| COc1ccc(Cl)cc1-c1cc(=O)[nH]c(=S)n1CC(N)=O | MPO | enzyme activity, inhibitor, fluorescence | – | 30 µM | 98.3 |
| CC(C)[C@@H](CN1CCc2ccccc2C1)NC(=O)c1cccc(-c2ccc(F)cc2)c1 | Oprk1 | ligand displacement, radioligand | – | 10 µM | 63.9 |
| CCOC(=O)[C@@]12C[C@@H]1[C@@H](n1cnc3c(NCCCCCCc4ccccc4)nc(C#Cc4ccc(Cl)s4)nc31)[C@H](O)[C@@H]2O | SLC6A2 | ligand displacement, radioligand | – | 10 µM | 83 |
